Assay results published in ChEMBL document CHEMBL4257495, “Crystallomycin revisited after 60 years: aspartocins B and C” (2018).
In brackets after ≈: the same amount, converted by molar mass. Activity calls are given as the source filed them. The rule behind the calls is not given here.

What was measured:
Staphylococcus aureus [1] = assay: Antibacterial activity against Staphylococcus aureus ATCC 29213 by broth microdilution method; type: functional
In short: (§1)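 MIC by broth microdilution following CLSI guidelines, run in medium without added Ca2+ and with Ca2+ ions supplemented (level not given). Reference strains came from the Tarasevich State Research Institution collection of pathogenic microorganisms. Clinical MRSA/MRSE isolates came from the Russia Research Institute for Antibiotics Culture Collection.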

Staphylococcus aureus [2] = assay: Antibacterial activity against methicillin-resistant Staphylococcus aureus 86 by broth microdilution method; type: functional; in short: as §1
Staphylococcus aureus [3] = assay: Antibacterial activity against methicillin-resistant Staphylococcus aureus 88 by broth microdilution method; type: functional; in short: as §1
Staphylococcus aureus [4] = assay: Antibacterial activity against methicillin-resistant Staphylococcus aureus 71001 by broth microdilution method; type: functional; in short: as §1
Staphylococcus aureus [5] = assay: Antibacterial activity against methicillin-resistant Staphylococcus aureus 20450 by broth microdilution method; type: functional; in short: as §1
[6] = test system: Staphylococcus epidermidis; assay: Antibacterial activity against methicillin-resistant Staphylococcus epidermidis C2001 by broth microdilution method; type: functional; in short: as §1
[7] = test system: Staphylococcus epidermidis; assay: Antibacterial activity against methicillin-resistant Staphylococcus epidermidis 004-T1 by broth microdilution method; type: functional; in short: as §1
Staphylococcus aureus [8] = assay: Antibacterial activity against Staphylococcus aureus ATCC 29213 in presence of Ca2+ by broth microdilution method; type: functional; in short: as §1
Staphylococcus aureus [9] = assay: Antibacterial activity against methicillin-resistant Staphylococcus aureus 86 in presence of Ca2+ by broth microdilution method; type: functional; in short: as §1
Staphylococcus aureus [10] = assay: Antibacterial activity against methicillin-resistant Staphylococcus aureus 88 in presence of Ca2+ by broth microdilution method; type: functional; in short: as §1
Staphylococcus aureus [11] = assay: Antibacterial activity against methicillin-resistant Staphylococcus aureus 71001 in presence of Ca2+ by broth microdilution method; type: functional; in short: as §1
Staphylococcus aureus [12] = assay: Antibacterial activity against methicillin-resistant Staphylococcus aureus 20450 in presence of Ca2+ by broth microdilution method; type: functional; in short: as §1
Staphylococcus aureus [13] = assay: Antibacterial activity against methicillin-resistant Staphylococcus aureus 17 in presence of Ca2+ by broth microdilution method; type: functional; in short: as §1
[14] = test system: Staphylococcus epidermidis; assay: Antibacterial activity against methicillin-resistant Staphylococcus epidermidis C2001 in presence of Ca2+ by broth microdilution method; type: functional; in short: as §1
[15] = test system: Staphylococcus epidermidis; assay: Antibacterial activity against methicillin-resistant Staphylococcus epidermidis 004-T1 in presence of Ca2+ by broth microdilution method; type: functional; in short: as §1
[16] = test system: Staphylococcus epidermidis; assay: Antibacterial activity against methicillin-resistant Staphylococcus epidermidis 20459 in presence of Ca2+ by broth microdilution method; type: functional; in short: as §1
Enterococcus faecalis [17] = assay: Antibacterial activity against Enterococcus faecalis ATCC 29212 in presence of Ca2+ by broth microdilution method; type: functional
Enterococcus gallinarum [18] = assay: Antibacterial activity against Enterococcus gallinarum VP4147 in presence of Ca2+ by broth microdilution method; type: functional
Escherichia coli = assay: Antibacterial activity against Escherichia coli ATCC 25922; type: functional, organism-based; in short: as §1
Aspergillus niger = assay: Antifungal activity against Aspergillus niger ATCC 16404; type: functional, organism-based
Candida albicans = assay: Antifungal activity against Candida albicans ATCC 14053; type: functional, organism-based
Staphylococcus aureus [19] = assay: Ratio of MIC for Staphylococcus aureus ATCC 29213 in absence of Ca2+ to MIC for Staphylococcus aureus ATCC 29213 in presence of Ca2+; type: functional
[20] = test system: Staphylococcus epidermidis; assay: Ratio of MIC for methicillin-resistant Staphylococcus epidermidis C2001 in absence of Ca2+ to MIC for methicillin-resistant Staphylococcus epidermidis C2001 in presence of Ca2+; type: functional
[21] = test system: Staphylococcus epidermidis; assay: Ratio of MIC for methicillin-resistant Staphylococcus epidermidis 004-T1 in absence of Ca2+ to MIC for methicillin-resistant Staphylococcus epidermidis 004-T1 in presence of Ca2+; type: functional
Staphylococcus aureus [22] = assay: Antibacterial activity against methicillin-resistant Staphylococcus aureus 17 by broth microdilution method; type: functional; in short: as §1
[23] = test system: Staphylococcus epidermidis; assay: Antibacterial activity against methicillin-resistant Staphylococcus epidermidis 20459 by broth microdilution method; type: functional; in short: as §1
Enterococcus faecalis [24] = assay: Antibacterial activity against Enterococcus faecalis ATCC 29212 by broth microdilution method; type: functional; in short: as §1
Enterococcus gallinarum [25] = assay: Antibacterial activity against Enterococcus gallinarum VP4147 by broth microdilution method; type: functional
Enterococcus faecalis [26] = assay: Ratio of MIC for Enterococcus faecalis ATCC 29212 in absence of Ca2+ to MIC for Enterococcus faecalis ATCC 29212 in presence of Ca2+; type: functional
Enterococcus gallinarum [27] = assay: Ratio of MIC for Enterococcus gallinarum VP4147 in absence of Ca2+ to MIC for Enterococcus gallinarum VP4147 in presence of Ca2+; type: functional

Row | Compound | MIC (Staphylococcus aureus [1]) [µg/mL] | MIC (Staphylococcus aureus [2]) [µg/mL] | MIC (Staphylococcus aureus [3]) [µg/mL] | MIC (Staphylococcus aureus [4]) [µg/mL] | MIC (Staphylococcus aureus [5]) [µg/mL] | MIC [6] [µg/mL] | MIC [7] [µg/mL] | MIC (Staphylococcus aureus [8]) [µg/mL] | MIC (Staphylococcus aureus [9]) [µg/mL] | MIC (Staphylococcus aureus [10]) [µg/mL] | MIC (Staphylococcus aureus [11]) [µg/mL] | MIC (Staphylococcus aureus [12]) [µg/mL] | MIC (Staphylococcus aureus [13]) [µg/mL] | MIC [14] [µg/mL] | MIC [15] [µg/mL] | MIC [16] [µg/mL] | MIC (Enterococcus faecalis [17]) [µg/mL] | MIC (Enterococcus gallinarum [18]) [µg/mL] | Activity (Escherichia coli) | Activity (Aspergillus niger) | further results
1 | CC(C)CCCCCCC/C=C/CC(=O)N[C@@H](CC(=O)O)C(=O)N[C@@H]1C(=O)N2CCCC[C@@H]2C(=O)N[C@@H]([C@H](C)C(=O)O)C(=O)N[C@@H](CC(=O)O)C(=O)NCC(=O)N[C@@H](CC(=O)O)C(=O)NCC(=O)N[C@H](C(C)N)C(=O)N[C@@H](C(C)C)C(=O)N2CCC[C@H]2C(=O)N[C@@H]1C (some centres undefined) | 16 (≈ 12.3 µM) | 16 (≈ 12.3 µM) | 16 (≈ 12.3 µM) | 16 (≈ 12.3 µM) | 16 (≈ 12.3 µM) | 16 (≈ 12.3 µM) | 32 (≈ 24.5 µM) | 4 | 4 | 4 | 4 | 2 | 4 | 4 | 4 | 4 | 8 | 4 to 8 | inactive | inactive | Activity (Candida albicans): inactive; Ratio (Staphylococcus aureus [19]): 2 - 8; Ratio [20]: 2 - 8; Ratio [21]: 2 - 8
2 | CCCCCCCCCC(=O)N[C@@H](Cc1c[nH]c2ccccc12)C(=O)N[C@@H](CC(N)=O)C(=O)N[C@@H](CC(=O)O)C(=O)N[C@@H]1C(=O)NCC(=O)N[C@@H](CCCN)C(=O)N[C@@H](CC(=O)O)C(=O)N[C@H](C)C(=O)N[C@@H](CC(=O)O)C(=O)NCC(=O)N[C@H](CO)C(=O)N[C@@H]([C@H](C)CC(=O)O)C(=O)N[C@@H](CC(=O)c2ccccc2N)C(=O)O[C@@H]1C [DAPTOMYCIN] | 0.5 (≈ 0.309 µM) | 1 (≈ 0.617 µM) | 0.5 to 1 (≈ 0.309 to 0.617 µM) | 0.5 to 1 (≈ 0.309 to 0.617 µM) | 1 (≈ 0.617 µM) | 1 (≈ 0.617 µM) | 1 (≈ 0.617 µM) | – | – | – | – | – | – | – | – | – | – | – | – | – | MIC (Staphylococcus aureus [22]): 2 µg/mL (≈ 1.23 µM); MIC [23]: 1 µg/mL (≈ 0.617 µM); MIC (Enterococcus faecalis [24]): 4 µg/mL (≈ 2.47 µM); MIC (Enterococcus gallinarum [25]): 8 µg/mL (≈ 4.94 µM)
3 | CCC(C)CCCCCCC/C=C\CC(=O)N[C@@H](CC(=O)O)C(=O)N[C@@H]1C(=O)N2CCCC[C@@H]2C(=O)N[C@@H]([C@H](C)C(=O)O)C(=O)N[C@@H](CC(=O)O)C(=O)NCC(=O)N[C@@H](CC(=O)O)C(=O)NCC(=O)N[C@H](C(C)N)C(=O)N[C@@H](C(C)C)C(=O)N2CCC[C@H]2C(=O)N[C@@H]1C (some centres undefined) | 4 to 8 (≈ 3.03 to 6.07 µM) | 8 (≈ 6.07 µM) | 8 (≈ 6.07 µM) | 8 (≈ 6.07 µM) | 8 (≈ 6.07 µM) | 4 to 8 (≈ 3.03 to 6.07 µM) | 16 (≈ 12.1 µM) | 2 | 2 | 2 | 2 | 1 to 2 | 4 | 2 | 4 | 4 | 8 | 4 to 8 | inactive | inactive | MIC (Staphylococcus aureus [22]): 8 µg/mL (≈ 6.07 µM); MIC (Enterococcus faecalis [24]): 16 µg/mL (≈ 12.1 µM); MIC (Enterococcus gallinarum [25]): 16 µg/mL (≈ 12.1 µM); Activity (Candida albicans): inactive; Ratio (Staphylococcus aureus [19]): 2 - 8; Ratio [20]: 2 - 8; Ratio [21]: 2 - 8; Ratio (Enterococcus faecalis [26]): 2 - 8; Ratio (Enterococcus gallinarum [27]): 2 - 8
